Experimental data: ChEMBL document CHEMBL1155544, “Syntheses and structure-activity relationship (SAR) studies of 2,5-diazabicyclo[2.2.1]heptanes as novel alpha7 neuronal nicotinic receptor (NNR) ligands” (Bioorg Med Chem Lett, 2010)

Assay: Metabolic stability in human liver microsome assessed as compound remaining after 30 mins
Assay type: ADME
Conditions: liver microsomes, read-out: Stability
In short: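 Human liver microsomes, 30 min incubation; read-out is percent of parent compound remaining.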

**Q.** With `CN1C[C@@H]2C[C@H]1CN2c1ccc(-c2ccc3[nH]ccc3c2)nn1` as the compound, how does the remaining at 0.5 h read?
**A.** 97%
